From PubChem BioAssay come the findings set out here.

The source made the active and inactive calls.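 How the source made its calls, unless noted: active means Her2 level under about 52% in both replicate screens, with viability over 70% of control (limit read from the data); inconclusive means Her2 under the limit in one screen only, or viability under 70%; inactive means Her2 level above the set limit.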

A short description of test [1]: reducers of endogenous Her2 protein level, primary screen, SKBR3 breast tumor cells, AlphaScreen, ATP viability (AID 461).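 On Her2 level: lower value means less Her2 protein in the cells.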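 On viability: percent of carrier control wells set as 100% viability.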 As to conditions: 18-24 h, measured here: SKBR3 viability, ATP luminescence, at 10 µM. (Alpha assays give light when donor and acceptor beads are brought close together.)
Test [2] has as its target Receptor tyrosine-protein kinase erbB-2 (Homo sapiens) (UniProt P04626). The description is as above. The conditions noted are these: 18-24 h, at 10 µM, stronger effect = lower value.
Test [3] in a line: SK-BR-3 cell growth inhibitors, pilot screen, 24 h, human (AID 572;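 active means viability at or below 10% of carrier control in both of two separate runs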;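 further: compound exposure lasted between 18 and 24 h rather than exactly 24 h; 100% = carrier-treated control wells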). The conditions noted are these: SK-BR-3 viability, CellTiter-Glo luminescence, at 10 µM, stronger effect = lower value. (In general: In ATP-based viability assays light output follows the ATP content of the culture.)
Test [4] is described as follows: HUVEC growth inhibition – cell-based, human, primary screen (AID 575;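 active means viability at or below 30% in both replicate assays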;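 further: 100% = median of untreated cell wells with 0.1% DMSO on each plate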). The conditions noted are these: HUVEC proliferation, CellTiter-Glo luminescence, 72 h; at 10 µM; stronger effect = lower value. Summed up: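 Material: primary human umbilical vein endothelial cells / Schedule: 72 h exposure, 37 °C, 5% CO2, 30 min RT equilibration / Signal: ATP-based CellTiter-Glo luminescent read / Read-out basis: percent of median DMSO-control luminescence / Control set: 32 DMSO-only cell-control wells (high), 32 MePR drug-control wells (low) per plate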

Test [5] is described as follows: growth inhibitors of H69AR lung tumor, primary screen, human, duplicate replicates (AID 580;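 active means viability at or under a set limit in both replicates, limit being median viability minus 3 SD, cut at about 48% in these data, passing the limit was not always enough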;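 further: 100% = mean luminescence of untreated wells and 0% = no signal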). As to conditions: H69AR lung tumor cells viability, ATP luminescence, 72 h; at 10 µM; stronger effect = lower value.
The nature of test [6]: reversal of MRP1-mediated doxorubicin resistance, pilot screen, H69AR cells, doxorubicin co-treatment (AID 601;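 active means viability loss from added drug above about 55%, and viability with drug at most 40%, in both replicates, limit read from the data, passing the limit was not always enough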). As to conditions: CellTiter-Glo, 72 h, at 10 µM; for differential viability (reversal): stronger effect = higher value.
A short description of test [7]: 384-well plate pilot, post-Golgi transport modulator project, inhibition of yeast transport mutant growth (AID 636; in the data active means inhibition above about 31%). The conditions noted are these: absorbance 615 nm, about 18 h, stronger effect = higher value.
The nature of test [8]: growth suppression of yeast trafficking mutant, preliminary HTS, modulators of trafficking downstream of Golgi apparatus project, 1536-format plate, OD 615 nm (AID 637; in the data active means inhibition above about 30%). As to conditions: yeast transport mutant growth, absorbance 615 nm, 18 h; stronger effect = higher value.
Setting [9] is: H69AR cells + 2 uM doxorubicin, measured here: viability with 2 uM doxorubicin, stronger effect = lower value.
[10] abbreviates: H69AR cells, compound alone cytotoxicity.

Receptor tyrosine-protein kinase erbB-2 (Homo sapiens), sequence (P04626 whole entry, looked up): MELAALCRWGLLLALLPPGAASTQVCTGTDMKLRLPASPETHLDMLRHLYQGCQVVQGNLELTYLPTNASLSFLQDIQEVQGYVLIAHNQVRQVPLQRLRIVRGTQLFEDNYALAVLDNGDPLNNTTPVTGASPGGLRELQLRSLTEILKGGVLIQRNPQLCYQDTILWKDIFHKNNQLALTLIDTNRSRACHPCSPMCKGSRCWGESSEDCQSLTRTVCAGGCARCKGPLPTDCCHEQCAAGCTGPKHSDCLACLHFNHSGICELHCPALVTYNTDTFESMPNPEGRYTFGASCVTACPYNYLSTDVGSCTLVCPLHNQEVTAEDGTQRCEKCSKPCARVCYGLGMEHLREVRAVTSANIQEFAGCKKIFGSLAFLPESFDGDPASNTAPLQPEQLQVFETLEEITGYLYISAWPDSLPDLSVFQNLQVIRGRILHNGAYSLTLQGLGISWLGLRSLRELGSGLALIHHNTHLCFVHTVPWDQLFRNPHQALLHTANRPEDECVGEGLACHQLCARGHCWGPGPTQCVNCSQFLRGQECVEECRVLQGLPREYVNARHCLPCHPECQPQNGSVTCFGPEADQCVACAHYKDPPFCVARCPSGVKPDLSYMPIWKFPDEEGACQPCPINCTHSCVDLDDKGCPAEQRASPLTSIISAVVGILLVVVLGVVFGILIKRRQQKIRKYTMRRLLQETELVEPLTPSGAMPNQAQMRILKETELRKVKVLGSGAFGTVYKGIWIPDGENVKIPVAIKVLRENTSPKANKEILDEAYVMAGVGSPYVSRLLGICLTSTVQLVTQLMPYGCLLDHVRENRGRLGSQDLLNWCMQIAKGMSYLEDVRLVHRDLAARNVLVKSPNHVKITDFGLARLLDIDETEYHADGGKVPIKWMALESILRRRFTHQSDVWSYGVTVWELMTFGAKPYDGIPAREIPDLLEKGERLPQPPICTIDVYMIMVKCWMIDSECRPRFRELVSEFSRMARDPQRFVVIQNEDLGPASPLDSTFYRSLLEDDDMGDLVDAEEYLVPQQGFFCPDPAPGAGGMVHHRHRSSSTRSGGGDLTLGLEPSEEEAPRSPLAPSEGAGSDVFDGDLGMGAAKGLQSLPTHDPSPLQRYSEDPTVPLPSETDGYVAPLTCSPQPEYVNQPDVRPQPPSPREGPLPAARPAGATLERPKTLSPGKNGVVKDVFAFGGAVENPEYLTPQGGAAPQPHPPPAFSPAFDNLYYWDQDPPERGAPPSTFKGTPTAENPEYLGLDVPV

On to `CCCNS(=O)(=O)c1ccc(C(=O)NCC2CCCO2)cc1` (stereo not given), for which the viability (as a rule, a read-out of living cells in per cent, often relative to untreated cells) was 96.5% in test [1]; 96.5% (inactive) in test [3]; 106% (inactive) in test [4]; 95.1% (inactive) in test [5]; 96.4% in test [6] (setting [9]); 95.1% in test [6] (setting [10]). Besides, the Her2 level in test [2] was 74.5% (inactive). The differential viability (reversal) in test [6] (H69AR cells + 2 uM doxorubicin) is -1.32% (inactive). Further, the inhibition (in general, the drop in the measured response relative to a control, in per cent) was -3.56% (inactive) in test [7] and 0.16% (inactive) in test [8].
As to `OC(COc1ccc2ccccc2c1)CN1CCOCC1` (stereo not given), the viability in test [1] is 98.5%; in test [3], 98.5% (inactive); in test [4], 82.6% (inactive); in test [5], 81.5% (inactive); in test [6] (setting [9]) it was 83.8%; in test [6] (setting [10]) it was 81.5%. Further, the Her2 level in test [2] was 87% (inactive). The differential viability (reversal) in test [6] (H69AR cells + 2 uM doxorubicin) is -2.29% (inactive). The values for the inhibition in test [7] and in test [8] were 1.56% (inactive) and 0.66% (inactive), respectively.
`Cn1cccc1Cc1nnc(SCC(=O)Nc2ccc(F)cc2)n1-c1ccc(F)cc1`: the viability is 86% in test [1]; 86% (inactive) in test [3]; 71.9% (inactive) in test [4]; 80.2% (inactive) in test [5]; 90.1% in test [6] (setting [9]); 80.2% in test [6] (setting [10]). In addition, the Her2 level in test [2] is 93% (inactive). For the same compound, in test [6] (H69AR cells + 2 uM doxorubicin), the differential viability (reversal) was -9.93% (inactive). Also, the inhibition is 0% (inactive) in test [7] and -1% (inactive) in test [8].
Consider `Nc1c(C(=O)NCCc2ccccc2)nnn1Cc1ccccc1`, for which the viability in test [1] was 108%; in test [3], 108% (inactive); in test [4] it was 89% (inactive); in test [5], 95.8% (inactive); in test [6] (setting [9]), 84.7%; in test [6] (setting [10]) it was 95.8%. In addition, in test [2], the Her2 level is 97.5% (inactive). For the same compound, in test [6] (H69AR cells + 2 uM doxorubicin), the differential viability (reversal) was 11.2% (inactive). In addition, the inhibition is -8.55% (inactive) in test [7] and -1.45% (inactive) in test [8].
On to `OCCNCCCCOc1ccccc1F`, for which the viability in test [1] is 84.5%; in test [3], 84.5% (inactive); in test [4] it was 111% (inactive); in test [5] it was 102% (inactive); in test [6] (setting [9]) it was 94.3%; in test [6] (setting [10]) it was 102%. In addition, the Her2 level in test [2] was 128% (inactive). In addition, the differential viability (reversal) in test [6] (H69AR cells + 2 uM doxorubicin) is 8.07% (inactive). Moreover, the inhibition in test [7] was 2.69% (inactive); in test [8] it was -8.17% (inactive).
With `CN(C(=O)c1ccc2c(=O)n3c(nc2c1)CCCCC3)c1ccccc1`, the viability was 96.5% in test [1]; 96.5% (inactive) in test [3]; 97.5% (inactive) in test [4]; 102% (inactive) in test [5]; 101% in test [6] (setting [9]); 102% in test [6] (setting [10]). Moreover, the Her2 level in test [2] is 91% (inactive). In addition, the differential viability (reversal) in test [6] (H69AR cells + 2 uM doxorubicin) is 0.655% (inactive). Further, the inhibition is -7.26% (inactive) in test [7] and 2.54% (inactive) in test [8].
As for `O=C1CCC(=O)N1OCCCOc1ccc(Br)cc1Cl`, the viability in test [1] was 106%; in test [3], 106% (inactive); in test [4], 90% (inactive); in test [5] it was 93.5% (inactive); in test [6] (setting [9]), 95.9%; in test [6] (setting [10]), 93.5%. Further, the Her2 level in test [2] is 98.5% (inactive). Besides, the differential viability (reversal) in test [6] (H69AR cells + 2 uM doxorubicin) is -2.35% (inactive). Further, the inhibition is 0.13% (inactive) in test [7] and 2.22% (inactive) in test [8].
Take `Cc1noc(C)c1C(=O)Nc1ccc(Cl)cc1C(F)(F)F`: the viability in test [1] was 91%; in test [3], 91% (inactive); in test [4] it was 84.7% (inactive); in test [5], 93.1% (inactive); in test [6] (setting [9]), 94%; in test [6] (setting [10]), 93.1%. For the same compound, the Her2 level in test [2] was 86.5% (inactive). For the same compound, the differential viability (reversal) in test [6] (H69AR cells + 2 uM doxorubicin) is -0.845% (inactive). The inhibition in test [7] is -6.13% (inactive); in test [8], 3.11% (inactive).
For `COC(=O)c1cc(S(=O)(=O)N2CCC(C)CC2)ccc1F`, the viability in test [1] was 71%; in test [3], 71% (inactive); in test [4], 88.6% (inactive); in test [5] it was 88.2% (inactive); in test [6] (setting [9]), 89.2%; in test [6] (setting [10]), 88.2%. Further, in test [2], the Her2 level was 104% (inactive). Further, the differential viability (reversal) in test [6] (H69AR cells + 2 uM doxorubicin) is -1.02% (inactive). Also, the inhibition is -3.51% (inactive) in test [7] and 2.79% (inactive) in test [8].
As for `CN(C)S(=O)(=O)Nc1ccc(Br)cc1F`, the viability in test [1] was 108%; in test [3], 108% (inactive); in test [4], 86.9% (inactive); in test [5], 102% (inactive); in test [6] (setting [9]), 88.5%; in test [6] (setting [10]) it was 102%. Also, the Her2 level in test [2] is 82.5% (inactive). In addition, the differential viability (reversal) in test [6] (H69AR cells + 2 uM doxorubicin) was 13.6% (inactive). Besides, the inhibition in test [7] was -5.2% (inactive); in test [8], -8.1% (inactive).
In the case of `CN(C)CCN1C(=O)c2oc3ccc(Cl)cc3c(=O)c2C1c1cccc(Br)c1` (stereo not given), the viability is 102% in test [1]; 102% (inactive) in test [3]; 87.9% (inactive) in test [4]; 77.1% (inactive) in test [5]; 74.2% in test [6] (setting [9]); 77.1% in test [6] (setting [10]). In test [2], the Her2 level is 72.5% (inactive). For the same compound, in test [6] (H69AR cells + 2 uM doxorubicin), the differential viability (reversal) was 2.96% (inactive). In addition, the inhibition in test [7] is -1.17% (inactive); in test [8] it was -5.5% (inactive).
With `O=C(CCN1CCc2ccccc2C1)Nc1ccc2c(c1)OCO2`, the viability in test [1] is 88.5%; in test [3], 88.5% (inactive); in test [4], 84.4% (inactive); in test [5], 87.1% (inactive); in test [6] (setting [9]) it was 105%; in test [6] (setting [10]), 87.1%. In test [2], the Her2 level is 94% (inactive). In addition, the differential viability (reversal) in test [6] (H69AR cells + 2 uM doxorubicin) is -18.3% (inactive). Also, the inhibition is -4.4% (inactive) in test [7] and 0.81% (inactive) in test [8].
In the case of `CCOc1cc(N2CCOCC2)c(OCC)cc1NC(=O)CSc1cccc[n+]1[O-]`, the viability in test [1] is 128%; in test [3], 128% (inactive); in test [4] it was 94% (inactive); in test [5] it was 86.8% (inactive); in test [6] (setting [9]) it was 84.8%; in test [6] (setting [10]), 86.8%. The Her2 level in test [2] is 93% (inactive). Further, the differential viability (reversal) in test [6] (H69AR cells + 2 uM doxorubicin) was 1.93% (inactive). In addition, the inhibition in test [7] was -5.26% (inactive); in test [8], -4% (inactive).
As for `CN(C1CCS(=O)(=O)C1)S(=O)(=O)c1cccc2nsnc12` (stereo not given), the viability in test [1] was 104%; in test [3], 104% (inactive); in test [4], 107% (inactive); in test [5] it was 107% (inactive); in test [6] (setting [9]), 100%; in test [6] (setting [10]) it was 107%. Besides, the Her2 level in test [2] was 100% (inactive). The differential viability (reversal) in test [6] (H69AR cells + 2 uM doxorubicin) was 6.67% (inactive). The inhibition in test [7] was -6.58% (inactive); in test [8] it was -2.7% (inactive).
Regarding `COc1ccc(OC)c(S(=O)(=O)NCCC2=CCCCC2)c1`, the viability was 77% in test [1]; 77% (inactive) in test [3]; 106% (inactive) in test [4]; 96.6% (inactive) in test [5]; 102% in test [6] (setting [9]); 96.6% in test [6] (setting [10]). For the same compound, in test [2], the Her2 level was 87.5% (inactive). Besides, in test [6] (H69AR cells + 2 uM doxorubicin), the differential viability (reversal) is -5.82% (inactive). The inhibition was -6.89% (inactive) in test [7] and -3.77% (inactive) in test [8].
For `CC(C)(C)OC(=O)NC(CCNC=C1C(=O)OC(C)(C)OC1=O)C(=O)O` (stereo not given), the viability in test [1] is 105%; in test [3], 105% (inactive); in test [4] it was 104% (inactive); in test [5], 101% (inactive); in test [6] (setting [9]), 89.2%; in test [6] (setting [10]) it was 101%. The Her2 level in test [2] was 92.5% (inactive). For the same compound, the differential viability (reversal) in test [6] (H69AR cells + 2 uM doxorubicin) was 11.6% (inactive). The inhibition was -7.03% (inactive) in test [7] and -3.5% (inactive) in test [8].
